Data reported in ChEMBL document CHEMBL1156768, “The structure-activity relationship of the antimalarial ozonide arterolane (OZ277)” (J Med Chem, 2010).
Converted amounts (≈) assume the structure as drawn.

How the values were obtained:
Plasmodium falciparum [1] = test: Antimalarial activity against chloroquine-resistant Plasmodium falciparum K1 infected in human A+ erythrocytes assessed as [3H]hypoxanthine incorporation by semiautomated micro dilution assay; assay type: functional, organism-based
Plasmodium falciparum [2] = test: Antimalarial activity against chloroquine-sensitive Plasmodium falciparum NF54 infected in human A+ erythrocytes assessed as [3H]hypoxanthine incorporation by semi-automated micro dilution assay; assay type: functional, organism-based
Plasmodium berghei [3] = test: Antiplasmodial activity against Plasmodium berghei infected in NMRI mice (Mus musculus) assessed as reduction of parasitaemia level at 10 mg/kg, perorally administered 1 day after post-infection measured after 3 days post-infection; assay type: functional; set-up: scale not given: the % may be the effect or the level left; conditions: route oral
In short: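 Groups of five NMRI mice infected with P. berghei received a single oral dose on day 1 postinfection. Read-out was percent reduction in parasitemia on day 3 postinfection. Individual measurements differed by less than 10%.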

[4] = Half life in Sprague-Dawley rat at 2.5 to 3.5 mg/kg, iv; assay type: ADME, organism-based; set-up: dose 2.5-3.5 mg/kg, route intravenous; conditions: in vivo
In short: (§1)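 Rats received an IV infusion over 5-10 min through a jugular cannula at 2.5-3.5 mg/kg, in DMSO/aqueous buffer or propylene glycol/ethanol/water. Oral gavage used aqueous suspensions in HPMC or CMC with 0.4% Tween 80 and 0.5% benzyl alcohol. Carotid blood was sampled, and plasma was acetonitrile-precipitated and measured by LC/MS against plasma calibration standards. Values are averages of 2-3 determinations.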

[5] = Oral bioavailability in Sprague-Dawley rat; assay type: ADME, organism-based; conditions: in vivo; in short: as §1
[6] = Volume of distribution in Sprague-Dawley rat at 2.5 to 3.5 mg/kg, iv; assay type: ADME, organism-based; set-up: dose 2.5-3.5 mg/kg, route intravenous; conditions: in vivo; in short: as §1
Plasmodium berghei [7] = test: Antiplasmodial activity against Plasmodium berghei infected in NMRI mice (Mus musculus) assessed as curing of parasitaemia at 3 mg/kg, perorally daily once for 3 consecutive days measured after 30 days post-infection; assay type: functional; conditions: route oral
In short: (§2)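 P. berghei-infected NMRI mice, in groups of five, were dosed orally at 3 mg/kg on days +1, +2 and +3 postinfection. Parasitemia reduction, survival time and cure were scored.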

[8] = Plasma clearance in Sprague-Dawley rat at 2.5 to 3.5 mg/kg, iv; assay type: ADME, organism-based; set-up: dose 2.5-3.5 mg/kg, route intravenous; in short: as §1
Plasmodium berghei [9] = test: Antiplasmodial activity against Plasmodium berghei infected in NMRI mice (Mus musculus) assessed as mice (Mus musculus) survival days at 3 mg/kg, perorally daily once for 3 consecutive days measured after 4 days post-infection; assay type: functional; conditions: route oral; in short: as §2
Plasmodium berghei [10] = test: Antiplasmodial activity against Plasmodium berghei infected in NMRI mice (Mus musculus) assessed as reduction of parasitaemia level at 3 mg/kg, perorally daily once for 3 consecutive days measured after 4 days post-infection; assay type: functional; set-up: scale not given: the % may be the effect or the level left; conditions: route oral; in short: as §2
[11] = Blood clearance in Sprague-Dawley rat at 2.5 to 3.5 mg/kg, iv; assay type: ADME, organism-based; set-up: dose 2.5-3.5 mg/kg, route intravenous; conditions: whole blood; in short: as §1

| SMILES | IC50 (Plasmodium falciparum [1]) [ng/mL] | IC50 (Plasmodium falciparum [2]) [ng/mL] | Activity (Plasmodium berghei [3]) [%] | half-life [4] [h] | bioavailability [5] [%] | Vd [6] [L/kg] | Activity (Plasmodium berghei [7]) [%] | clearance [8] [mL/min/kg] | Survival (Plasmodium berghei [9]) [days] | Activity (Plasmodium berghei [10]) [%] | clearance [11] [mL/min/kg] |
| --- | --- | --- | --- | --- | --- | --- | --- | --- | --- | --- | --- |
| O=C(O)C[C@H]1CC[C@]2(CC1)OO[C@]1(O2)C2CC3CC(C2)CC1C3 | 34 (≈ 105 nM) | 45 (≈ 140 nM) | 95 | – | – | – | – | – | – | – | – |
| Cc1ccc(S(=O)(=O)O)cc1.NCCNC(=O)C[C@H]1CC[C@]2(CC1)OO[C@]1(O2)C2CC3CC(C2)CC1C3 | – | – | 99.9 | – | – | – | – | – | – | – | – |
| CC(C)(N)CNC(=O)NC[C@H]1CC[C@]2(CC1)OO[C@]1(O2)C2CC3CC(C2)CC1C3.Cc1ccc(S(=O)(=O)O)cc1 | 3.2 | 3.5 | 97 | – | – | – | – | – | – | – | – |
| CC(C)(N)Cn1nnnc1C[C@H]1CC[C@]2(CC1)OO[C@]1(O2)C2CC3CC(C2)CC1C3 | 2.3 (≈ 5.51 nM) | 1.5 (≈ 3.59 nM) | 98 | – | – | – | – | – | – | – | – |
| Cc1ccc(S(=O)(=O)O)cc1.NC1(CNC(=O)C[C@H]2CC[C@]3(CC2)OO[C@]2(O3)C3CC4CC(C3)CC2C4)CC1 | 0.4 | 0.52 | 99.9 | – | – | – | – | – | – | – | – |
| CC(C)(CN)CNC(=O)C[C@H]1CC[C@]2(CC1)OO[C@]1(O2)C2CC3CC(C2)CC1C3.CS(=O)(=O)O | 0.46 | 0.49 | 99.9 | – | – | – | – | – | – | – | – |
| CC(C)(N)CNC(=O)N[C@H]1CC[C@]2(CC1)OO[C@]1(O2)C2CC3CC(C2)CC1C3.Cc1ccc(S(=O)(=O)O)cc1 | 8.4 | 6.2 | 63 | – | – | – | – | – | – | – | – |
| O=C(C[C@H]1CC[C@]2(CC1)OO[C@]1(O2)C2CC3CC(C2)CC1C3)N1CCN(CCO)CC1 | 1 (≈ 2.3 nM) | 0.9 (≈ 2.07 nM) | 96 | – | – | – | – | – | – | – | – |
| CC(C)(N)CNC(=O)[C@H]1CC[C@@]2(CC1)OO[C@@]1(O2)C2CC3CC(C2)CC1C3.Cc1ccc(S(=O)(=O)O)cc1 | 1.4 | 0.74 | 84 | – | – | – | – | – | – | – | – |
| NC(=O)CNC(=O)C[C@H]1CC[C@]2(CC1)OO[C@]1(O2)C2CC3CC(C2)CC1C3 | 3.9 (≈ 10.3 nM) | 3.6 (≈ 9.51 nM) | 99.6 | – | – | – | – | – | – | – | – |
| CC(C)(N)CNC(=O)CC[C@H]1CC[C@]2(CC1)OO[C@]1(O2)C2CC3CC(C2)CC1C3.Cc1ccc(S(=O)(=O)O)cc1 | 0.55 | 0.82 | >99.9 | 1 | 32 | 12 | 0 | 134 | 24.4 | >99.9 | – |
| CS(=O)(=O)N1CCN(C(=O)C[C@H]2CC[C@]3(CC2)OO[C@]2(O3)C3CC4CC(C3)CC2C4)CC1 | – | – | <40 | – | – | – | – | – | – | – | – |
| Cc1ccc(S(=O)(=O)O)cc1.O=C(C[C@H]1CC[C@]2(CC1)OO[C@]1(O2)C2CC3CC(C2)CC1C3)N1CCNCC1 | 0.21 | 0.24 | >99.9 | 1.7 | 37 | 25 | 0 | 168 | – | >99.9 | 56.3 |
| NC(=O)C1CCN(C(=O)C[C@H]2CC[C@]3(CC2)OO[C@]2(O3)C3CC4CC(C3)CC2C4)CC1 | – | 1.7 (≈ 3.93 nM) | 86 | – | – | – | – | – | – | – | – |
| CC(C)(N)CNC(=O)OC[C@H]1CC[C@]2(CC1)OO[C@]1(O2)C2CC3CC(C2)CC1C3.Cc1ccc(S(=O)(=O)O)cc1 | 0.22 | 0.36 | >99.9 | – | – | – | 0 | – | 9.8 | >99.9 | – |
| O=CN1CCN(C(=O)C[C@H]2CC[C@]3(CC2)OO[C@]2(O3)C3CC4CC(C3)CC2C4)CC1 | 0.39 (≈ 0.932 nM) | 0.63 (≈ 1.51 nM) | 99.8 | – | – | – | – | – | – | – | – |
| CC(C)(N)CNC(=O)C[C@H]1CC[C@@]2(CC1)OO[C@@]1(O2)C2CC3CC(C2)CC1C3.Cc1ccc(S(=O)(=O)O)cc1 | 1.7 | 1.5 | 96 | 0.617 | 15 | 16 | – | 298 | – | – | – |
